# Reference: PMC10448036 (International Journal for Parasitology: Drugs and Drug …, 2023)
# Read-outs that look alike come from different tables or passages of the source. Marks after values point to notes of the source that are not given here.
# Key:
# [1] = system: Nematodirus spp., Oesphagostomum spp. and Trichuris ovis; test: Adult nematode counts at necropsy; assay type: in vivo; settings: 13 days post-treatment, sc and oral, lambs n = 2 per group
# How it was run: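 Naturally parasitized lambs, ranked by epg and split into groups of 10, were dosed on day 0 by individual weight with two test compounds, alone or combined. The first was given at 5 mg/kg sc or 10 mg/kg oral, the second at 0.2 mg/kg sc or oral. An untreated control group was kept. At 13 and 28 days post-treatment, two random animals per group were killed by captive bolt and exsanguinated.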
# [2] = system: Other genera (Trichostrongylus spp.; Teladorsagia spp. and Oesophagostomum spp.); test: L3 from pooled faecal cultures, by genus; assay type: in vivo, lambs
# How it was run: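 Naturally parasitized lambs (groups of 10) were dosed by weight on day 0 with two test compounds, alone or combined: the first at 5 mg/kg sc or 10 mg/kg oral, the second at 0.2 mg/kg sc or oral; untreated controls were kept. Rectal faeces were counted for epg by modified McMaster. Pooled group faecal cultures at days −1, 13, 22 and 28 gave L3 typed to genus. Genus efficacy = 100×(1−T/C) on arithmetic-mean epg partitioned by each genus's L3 proportion.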
# susceptible H. contortus = settings: single dose, sheep, absence of resistance, cited from earlier work
# [3] = Adverse events / tolerability; assay type: in vivo; settings: lambs, sc and oral treatments
# [4] = system: multiple resistant gastrointestinal nematodes (mainly H. contortus); test: Faecal egg count reduction test; assay type: in vivo, lambs; settings: for Nematode egg counts (mean): arithmetic mean; for Efficacy (%) [CI] (FECRT): 95% CI, Coles et al. (1992) formula
# Haemoncus spp. = test: L3 from pooled faecal cultures, by genus; assay type: in vivo, lambs
# H. contortus population = settings: SUL experimental farm, ref Castells, personal communication; cited from earlier work
# [5] = ref Hennessy and Ali, 1997; cited from earlier work
# [6] = Plasma disposition kinetics; assay type: in vivo, lambs; settings: for AUC0-LOQ / AUC0-∞: closantel in plasma, lambs
# plasma proteins = settings: ref Mohammed Ali and Bogan, 1987; Hennessy, 1993; cited from earlier work
# P-gp = settings: ref Lespine et al., 2006; cited from earlier work
# [7] = system: gastrointestinal nematodes; settings: cattle, ref Leathwick and Miller (2013), cited from earlier work
# [8] = most species, ref Zulalian et al., 1994; cited from earlier work
# [9] = system: breast cancer resistance protein (BCRP); settings: ref Pérez et al., 2009; cited from earlier work
# [10] = 22 days post-treatment, subcutaneous
# [11] = 28 days post-treatment, subcutaneous
# [12] = Day 2 post-treatment, oral (CLO 10 mg/kg, MXD 0.2 mg/kg)
# [13] = Day 2 post-treatment, subcutaneous (CLO 5 mg/kg, MXD 0.2 mg/kg)
# [14] = Day 6 post-treatment, oral (CLO 10 mg/kg, MXD 0.2 mg/kg)
# [15] = Day 6 post-treatment, subcutaneous (CLO 5 mg/kg, MXD 0.2 mg/kg)
# [16] = Day 10 post-treatment, oral (CLO 10 mg/kg, MXD 0.2 mg/kg)
# [17] = Day 13 post-treatment, oral (CLO 10 mg/kg, MXD 0.2 mg/kg)
# [18] = Day 13 post-treatment, subcutaneous (CLO 5 mg/kg, MXD 0.2 mg/kg)
# [19] = Day 22 post-treatment, oral (CLO 10 mg/kg, MXD 0.2 mg/kg)
# [20] = Day 22 post-treatment, subcutaneous (CLO 5 mg/kg, MXD 0.2 mg/kg)
# [21] = Day 28 post-treatment, oral (CLO 10 mg/kg, MXD 0.2 mg/kg)
# [22] = Day 28 post-treatment, subcutaneous (CLO 5 mg/kg, MXD 0.2 mg/kg)
# [23] = CLO co-administered with MXD by the sc route vs CLO alone, P < 0.05
# [24] = CLO 10 mg/kg oral alone (CLOoral)
Compound,"Fate of Nematodirus spp., Oesphagostomum spp. and Trichuris ovis [1]","Efficacy (%) ([2]; 22 days post-treatment, oral)","Efficacy (%) [2, 10] [%]",Adverse events [3],"Nematode egg counts (mean) [4, 12]","Nematode egg counts (mean) [4, 13]","Nematode egg counts (mean) [4, 14]","Nematode egg counts (mean) [4, 15]","Nematode egg counts (mean) [4, 16]","Efficacy (%) [CI] (FECRT) [4, 17]","Nematode egg counts (mean) [4, 17]","Efficacy (%) [CI] (FECRT) [4, 18]","Nematode egg counts (mean) [4, 18]","Efficacy (%) [CI] (FECRT) [4, 19]","Nematode egg counts (mean) [4, 19]","Efficacy (%) [CI] (FECRT) [4, 20]","Nematode egg counts (mean) [4, 20]","Efficacy (%) [CI] (FECRT) [4, 21]","Nematode egg counts (mean) [4, 21] [epg]","Efficacy (%) [CI] (FECRT) [4, 22]",further results
"Cc1cc(C(C#N)c2ccc(Cl)cc2)c(Cl)cc1NC(=O)c1cc(I)cc(I)c1O (centres unmarked) [CLO, closantel]",survive,96,100,No adverse events were observed,630 ^b epg,790 ^b epg,550 ^b epg,530 ^b epg,770^c epg,84 [71–91] %,890 ^b epg,85 [72–92] %,830 ^b epg,83 [73–89] %,850 ^b epg,82 [67–91] %,863 ^b epg,66 [36–82] %,1350,84 [57–94] %,"Efficacy (%) [2, 11]: 99%; Protection against reinfection up to (susceptible H. contortus; ref Hall et al., 1981): up to 28 days; Efficacy (FECRT) ([4]; 13 days post-treatment, drug alone, over the sc and oral treatments): 84 to 85%; Nematode egg counts (mean) [4, 22]: 650 epg; Efficacy (%) (Haemoncus spp.; 22 days post-treatment, oral): 4%; Efficacy (%) (Haemoncus spp.; [10]): 0%; Efficacy (%) (Haemoncus spp.; 28 days post-treatment, oral): 9%; Efficacy (%) (Haemoncus spp.; [11]): 1%; Efficacies of single dose (H. contortus population): above 85%; Biodegradation by the ruminal fluid [5]: not exposed to any significant biodegradation; Longer MRT after co-administration [6, 23]: 42%; Longer T½el after co-administration [6, 23]: 39%; Plasma drug exposure (AUC0-LOQ) lower after oral than after sc treatment ([6]; CLO oral 10 mg/kg vs sc 5 mg/kg, P < 0.05): 34%; AUC0-LOQ ([6]; CLO 5 mg/kg sc alone (CLOSC)): 1570 ± 419^ab μg.d/mL; AUC0-∞ ([6]; CLO 5 mg/kg sc alone (CLOSC)): 2231 ± 662^ab μg.d/mL; AUC0-LOQ [6, 24]: 1042 ± 170^c μg.d/mL; AUC0-∞ [6, 24]: 1438 ± 367^b μg.d/mL; Quantified in plasma up to ([6]; post oral treatment): up to 28 days; Quantified in plasma up to ([6]; post sc treatment): up to 28 days; Binding to plasma proteins (plasma proteins): > 99%"
"CO/N=C1\C[C@]2(C[C@@H]3C[C@@H](C/C=C(\C)C[C@@H](C)/C=C/C=C4\CO[C@@H]5[C@H](O)C(C)=C[C@@H](C(=O)O3)[C@]45O)O2)O[C@H](/C(C)=C/C(C)C)[C@H]1C [MXD, moxidectin]",efficiently eliminated,0,0,No adverse events were observed,240 ^ab epg,150 ^ab epg,340 ^ab epg,250^a epg,530 ^bc epg,80 [62–89] %,1140 ^b epg,92 [85–96] %,430 ^b epg,82 [53–93] %,888 ^b epg,80 [61–90] %,975 ^b epg,61 [6–84] %,1525,74 [38–89] %,"Efficacy (%) ([2]; 13 days post-treatment, oral): 0%; Efficacy (%) ([2]; 28 days post-treatment, oral): 0%; Interaction with mammalian P-gp (P-gp): much weaker compared with ivermectin; Protection against reinfection up to (susceptible H. contortus; ref Kerboeuf et al., 1995): ≤ 35 days; Efficacy ([7]; oral treatment): 91.1%; Efficacy ([7]; sc injection): 55.5%; Nematode egg counts (mean) [4, 22]: 1013 epg; Efficacy (%) (Haemoncus spp.; 13 days post-treatment, oral): 100%; Efficacy (%) (Haemoncus spp.; 22 days post-treatment, oral): 100%; Efficacy (%) (Haemoncus spp.; [10]): 100%; Efficacy (%) (Haemoncus spp.; 28 days post-treatment, oral): 100%; Efficacies of single dose (H. contortus population): above 85%; Dose excreted unchanged in the faeces [8]: 90%; AUC0-LOQ after the oral treatment as share of that after the sc treatment ([6]; MXD 0.2 mg/kg oral vs sc): 33%; Quantified in plasma up to ([6]; post oral treatment): ≤ 25 days; Quantified in plasma up to ([6]; post sc treatment): up to 28 days; Interaction with BCRP [9]: identified as a BCRP substrate"
